Published values gathered from unrelated publications.
Compare with care: the assays were run in different laboratories.
Observed: cell growth or viability

With `CNC(=O)c1ccccc1Sc1ccc2c(N)n[nH]c2c1` the GI50 was 7.9 µM (BaF3; CCK-8).
`COc1ccc(-c2ccc(-c3ccc(C(=N)N)nc3)s2)cc1` has a GI50 of 1.76 µM (SF-268; SRB).
`COc1ccc(NC(=O)Nc2ccc(OCc3nccc(OCC(F)(F)F)c3C)cc2)cc1` gave an IC50 of > 100 µM (L02; MTT; 72 h).
The inhibition of `O=C1Nc2ccccc2C1=NNc1nnc2n1N=C(c1ccccc1)CS2` is reported as 31% (SF-268; SRB; 10 µM).
The IC50 of `O=C(N/N=C/c1c(O)ccc2ccccc12)c1cc(-c2ccc3ccccc3c2)n[nH]1` is reported as 1.8 µM (WM-115; MTS; 72 h).
For `C=CC(=O)N1CCC[C@@H](n2nc(-c3ccc(Oc4ccccc4)cc3)c3c(N)ncnc32)C1`, the GI50 was 2.8 µM (NALM-6; ATP luminescence; 72 h).
`Oc1ccc(Nc2nc(-c3ccc(Cl)cc3)cs2)cc1` gave an IC50 of 23.8 µM (WM-115; MTS; 48 h).
With `CNC(=O)c1ccccc1Sc1ccc2c(/C=C/c3ccccn3)n[nH]c2c1` the GI50 was 1.31 µM (BaF3; ATP luminescence; 72 h).
`CC(C)(C)n1ncc2c(Nc3ccc(OC(F)(F)F)cc3)ncnc21` has an EC50 of > 10 µM (BaF3; ATP luminescence).
`CNC(=O)c1cc(Oc2ccc(NC(=O)Nc3ccc(Cl)c(C(F)(F)F)c3)c(F)c2)ccn1` has a GI50 of 1.81 µM (BaF3; ATP luminescence; 72 h).
For `COc1ccccc1S(=O)(=O)Nc1ccc2c(c1)CN(C)C(=O)N2`, the GI50 was 8 µM (NALM-6; ATP luminescence).
With `Nc1n[nH]c2cc(I)ccc12` the GI50 was > 10 µM (BaF3; CCK-8).
`COc1cc(N2CCC(N3CCN(C)CC3)CC2)ccc1Nc1ncc(Cl)c(Nc2ccccc2P(C)(C)=O)n1` gave a GI50 of 2.1 µM (BaF3; 72 h).
With `COc1ccnc(COc2ccc(NC(=O)Nc3cccc(C(F)(F)F)c3)cc2)c1OC` the IC50 was > 100 µM (L02; MTT; 72 h).
For `COc1cc(-c2ccc(-c3ccc(C(=N)N)nc3)s2)cc(OC)c1OC`, the GI50 was 14.6 µM (SF-268; SRB).
`COc1ccc(NC(=O)Nc2ccc(OCc3ncc(C)c(OC)c3C)cc2)cc1` gave an IC50 of > 100 µM (L02; MTT; 72 h).
The GI50 of `COc1cccc(Oc2ccccc2NC(=O)CNC(=O)c2cccc3ccccc23)c1` is reported as 0.55 µM (SF-268; SRB; 48 h).
